ChEMBL document CHEMBL4665664, “Discovery of Orally Active Hydroxyethylamine Based SPPL2a Inhibitors” (ACS Med Chem Lett, 2019)
Converted amounts (≈) assume the structure as drawn. The source made the active and inactive calls. The calls are words filed in the database; no cut-off is given here.

Key:
Gamma-secretase = test: Inhibition of gamma-secretase (unknown origin) expressed in HEK293 cells cotransfected with Notch1-VP16-GAL4 fusion and Gal4 luciferase reporter plasmid incubated for 24 hrs by luciferase reporter gene assay luminescence assay; type: cell-based, Homo sapiens
[1] = molecular target: T1, Signal peptide peptidase-like 2A (Homo sapiens, UniProt Q8TCT8); test: Inhibition of human SPPL2a expressed in HEK293 cells cotransfected with Gal4 luciferase reporter plasmid and VP16-TNFalpha(1-76)-NTF incubated for 24 hrs by luciferase reporter gene assay based luminescence assay; type: cell-based
T1 sequence (Q8TCT8 whole entry): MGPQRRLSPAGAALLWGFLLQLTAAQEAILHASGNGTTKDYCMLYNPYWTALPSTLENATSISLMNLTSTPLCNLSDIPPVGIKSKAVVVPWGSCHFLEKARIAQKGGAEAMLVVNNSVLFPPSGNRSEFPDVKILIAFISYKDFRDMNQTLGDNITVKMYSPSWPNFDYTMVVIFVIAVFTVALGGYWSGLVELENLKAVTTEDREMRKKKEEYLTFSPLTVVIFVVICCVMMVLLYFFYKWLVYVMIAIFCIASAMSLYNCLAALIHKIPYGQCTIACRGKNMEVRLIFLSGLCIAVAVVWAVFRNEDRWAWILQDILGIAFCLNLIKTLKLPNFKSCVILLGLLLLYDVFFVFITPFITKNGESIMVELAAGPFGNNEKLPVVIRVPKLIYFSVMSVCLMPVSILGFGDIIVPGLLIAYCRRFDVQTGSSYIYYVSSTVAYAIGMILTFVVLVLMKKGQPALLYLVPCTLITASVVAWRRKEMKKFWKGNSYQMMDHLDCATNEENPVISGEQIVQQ

[2] = Lipophilicity, logD of the compound in octanol-buffer at pH 7.4 by shake-flask equilibrium based LC/MS/MS analysis; type: physicochemical
Method in brief: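 log D determined at pH 7.4 by rapid-throughput octanol/buffer 96-well shake-flask equilibration, with LC/MS/MS quantification.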

[3] = Equilibrium solubility of the compound in DMSO solution at pH 6.8 by saturation shake flask method; type: physicochemical
Method in brief: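 Equilibrium solubility by saturation shake-flask at pH 6.8, starting from DMSO solution.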

Mus musculus = test: In vivo inhibition of SPPL2a in mouse assessed as increase in CD74/p8 NTF accumulation in splenocytes lysates at 100 mg/kg, po administered as single dose and measured after 4 hrs post-dosing by western blot analysis; conditions: Lysate
Beta-secretase 2 = molecular target: T2, Beta-secretase 2 (Homo sapiens, UniProt Q9Y5Z0); test: Inhibition of human BACE2 (63 to 466 residues) expressed in baculovirus infected insect cells using Ac-C(PT14)EVNLDAEWK-NH2 as substrate preincubated for 1 hr followed by substrate addition and measured after 1 hr by fluorescence based assay
T2 sequence (Q9Y5Z0 whole entry): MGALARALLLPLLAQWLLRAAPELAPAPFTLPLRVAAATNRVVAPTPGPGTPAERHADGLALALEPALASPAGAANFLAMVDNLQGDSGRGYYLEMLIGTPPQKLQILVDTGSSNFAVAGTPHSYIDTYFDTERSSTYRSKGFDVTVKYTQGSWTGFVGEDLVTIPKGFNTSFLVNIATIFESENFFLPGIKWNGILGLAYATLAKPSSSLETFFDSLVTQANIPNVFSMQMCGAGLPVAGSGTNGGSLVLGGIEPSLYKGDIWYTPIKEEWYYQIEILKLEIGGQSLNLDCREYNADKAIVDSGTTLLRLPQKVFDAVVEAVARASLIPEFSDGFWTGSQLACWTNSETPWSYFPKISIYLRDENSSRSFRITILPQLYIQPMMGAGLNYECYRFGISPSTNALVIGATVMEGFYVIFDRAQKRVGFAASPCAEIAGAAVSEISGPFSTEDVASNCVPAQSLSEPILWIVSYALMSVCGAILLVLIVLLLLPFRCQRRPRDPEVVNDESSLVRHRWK

Renin = molecular target: T3, Renin (Homo sapiens, UniProt P00797); test: Inhibition of human renin (67 to 406 residues) expressed in CHO cells using KHPWHLVIHT-C(PT14)-K as substrate preincubated for 1 hr followed by substrate addition and measured after 1 hr by fluorescence based assay
T3 sequence (P00797 whole entry): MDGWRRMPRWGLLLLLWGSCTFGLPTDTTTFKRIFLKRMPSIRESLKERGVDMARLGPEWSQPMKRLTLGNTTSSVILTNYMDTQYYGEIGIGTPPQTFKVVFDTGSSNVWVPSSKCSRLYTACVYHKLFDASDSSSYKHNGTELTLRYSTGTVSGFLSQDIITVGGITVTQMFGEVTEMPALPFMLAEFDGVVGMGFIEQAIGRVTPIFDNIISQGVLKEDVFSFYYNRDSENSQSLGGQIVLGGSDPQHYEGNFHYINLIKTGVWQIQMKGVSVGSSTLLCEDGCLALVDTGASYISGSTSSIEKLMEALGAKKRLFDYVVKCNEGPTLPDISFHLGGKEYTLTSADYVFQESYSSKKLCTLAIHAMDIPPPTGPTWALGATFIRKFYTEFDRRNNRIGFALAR

Cathepsin E = molecular target: T4, Cathepsin E (Homo sapiens, UniProt P14091); test: Inhibition of human cathepsin E isoform 1 (19 to 401 residues) expressed in Escherichia coli using R-C(PT14)KPILFFRLGWR-OH as substrate preincubated for 1 hr followed by substrate addition and measured after 1 hr by fluorescence based assay
T4 sequence (P14091 whole entry): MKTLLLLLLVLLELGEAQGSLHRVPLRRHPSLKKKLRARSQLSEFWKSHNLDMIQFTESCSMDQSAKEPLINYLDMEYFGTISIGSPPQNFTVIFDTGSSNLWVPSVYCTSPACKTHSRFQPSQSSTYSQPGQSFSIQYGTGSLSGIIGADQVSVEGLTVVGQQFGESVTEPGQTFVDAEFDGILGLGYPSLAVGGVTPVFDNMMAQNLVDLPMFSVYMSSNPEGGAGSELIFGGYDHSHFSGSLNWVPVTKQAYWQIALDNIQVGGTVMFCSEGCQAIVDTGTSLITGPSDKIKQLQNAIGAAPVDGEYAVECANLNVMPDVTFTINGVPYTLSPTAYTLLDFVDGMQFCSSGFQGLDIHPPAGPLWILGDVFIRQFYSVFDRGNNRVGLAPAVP

Cathepsin D = Cathepsin D (Homo sapiens, UniProt P07339); test: Inhibition of human cathepsin D (1 to 412 residues) expressed in baculovirus infected insect cells using R-C(PT14)-KPILFFRLGWR-OH as substrate preincubated for 1 hr followed by substrate addition and measured after 1 hr by fluorescence based assay
Beta-secretase 1 = Beta-secretase 1 (Homo sapiens, UniProt P56817); test: Inhibition of human BACE1 (46 to 435 residues) expressed in baculovirus infected insect cells using Ac-C(PT14)EVNLDAEWK-NH2 as substrate preincubated for 1 hr followed by substrate addition and measured after 1 hr by fluorescence based assay
Chain of Beta-secretase 1 (P56817 whole entry, the tested form may be a part): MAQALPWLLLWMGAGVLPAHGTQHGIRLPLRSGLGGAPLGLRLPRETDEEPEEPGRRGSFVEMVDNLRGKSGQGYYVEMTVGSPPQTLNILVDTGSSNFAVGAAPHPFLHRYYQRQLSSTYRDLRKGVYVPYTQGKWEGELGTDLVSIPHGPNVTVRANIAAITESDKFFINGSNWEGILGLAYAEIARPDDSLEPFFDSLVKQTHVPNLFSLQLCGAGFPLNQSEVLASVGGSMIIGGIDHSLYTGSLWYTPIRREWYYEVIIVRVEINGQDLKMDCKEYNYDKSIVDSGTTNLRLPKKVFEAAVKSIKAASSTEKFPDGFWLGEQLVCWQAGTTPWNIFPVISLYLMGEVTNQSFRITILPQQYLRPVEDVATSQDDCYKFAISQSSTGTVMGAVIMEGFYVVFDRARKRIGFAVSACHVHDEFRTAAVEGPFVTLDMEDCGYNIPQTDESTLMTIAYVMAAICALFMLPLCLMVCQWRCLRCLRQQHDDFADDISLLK

Chain of Cathepsin D (P07339 65-162 limits assumed): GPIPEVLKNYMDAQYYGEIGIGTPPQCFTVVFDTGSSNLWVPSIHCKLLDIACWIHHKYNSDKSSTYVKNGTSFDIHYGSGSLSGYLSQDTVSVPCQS
Chain of Cathepsin D (P07339 169-412 limits assumed): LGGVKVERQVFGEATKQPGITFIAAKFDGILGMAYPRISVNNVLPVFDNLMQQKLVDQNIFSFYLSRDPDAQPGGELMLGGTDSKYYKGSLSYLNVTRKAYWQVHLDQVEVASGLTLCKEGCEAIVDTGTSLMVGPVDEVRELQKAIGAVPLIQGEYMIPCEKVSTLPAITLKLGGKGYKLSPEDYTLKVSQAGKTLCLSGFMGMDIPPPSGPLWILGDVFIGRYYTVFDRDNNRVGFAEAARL

N[C@@H](c1ccccc1)[C@@H](O)CN(C1CCC1)S(=O)(=O)c1ccc2scnc2c1
IC50 (Gamma-secretase): > 10 µM

CC(C)ON(C[C@H](O)[C@@H](N)c1ccccc1)S(=O)(=O)c1ccc(Cl)c(Cl)c1
IC50 (Gamma-secretase): 5.9 µM

CC(C)CN(C[C@H](O)[C@@H](N)Cc1ccccc1)S(=O)(=O)c1ccc(Cl)c(Cl)c1
IC50 [1]: 0.86 µM
logD [2]: 3.1
solubility [3]: < 2 µg/mL

CC(C)CN(C[C@H](O)[C@H](Cc1ccccc1)NC(=O)OCc1ccccc1)S(=O)(=O)c1ccc(Cl)c(Cl)c1
IC50 [1]: 4.3 µM
logD [2]: > 4.6
solubility [3]: < 2 µg/mL

N[C@@H](c1ccccc1)[C@@H](O)CN(C1COC1)S(=O)(=O)c1ccc(Cl)c(Cl)c1
IC50 (Gamma-secretase): > 10 µM

N[C@@H](c1ccccc1)[C@@H](O)CN(C1CCCCCC1)S(=O)(=O)c1ccc(Cl)c(Cl)c1
IC50 (Gamma-secretase): 2.1 µM

CC(C)(C)c1cccc(S(=O)(=O)N(C[C@H](O)[C@@H](N)c2ccccc2)C2CCC2)c1
IC50 (Gamma-secretase): 3.7 µM

CC(C)(O)CN(C[C@H](O)[C@@H](N)c1ccccc1)S(=O)(=O)c1ccc(Cl)c(Cl)c1
IC50 (Gamma-secretase): > 10 µM

N[C@@H](c1ccccc1)[C@@H](O)CN(Cc1ccccc1)S(=O)(=O)c1ccc(Cl)c(Cl)c1
IC50 (Gamma-secretase): 3.4 µM

C[C@H](NC(=O)[C@@H](O)c1cc(F)cc(F)c1)C(=O)N[C@@H]1C(=O)N(C)c2ccccc2-c2ccccc21
inhibition (Mus musculus): Active

CC(C)(C)c1ccc(S(=O)(=O)N(C[C@H](O)[C@@H](N)c2ccccc2)C2CCC2)cc1
IC50 (Gamma-secretase): 3.7 µM

CC(C)CN(C[C@H](O)[C@@H](N)c1ccccc1)S(=O)(=O)c1ccc(Cl)c(Cl)c1
IC50 (Beta-secretase 2): > 100 µM
IC50 (Renin): > 100 µM
IC50 (Cathepsin E): > 100 µM
IC50 (Gamma-secretase): 4.8 µM
IC50 (Cathepsin D): > 100 µM
solubility [3]: 34 µg/mL (≈ 78.8 µM)
IC50 (Beta-secretase 1): > 100 µM

N[C@@H](c1ccccc1)[C@@H](O)CN(C1CCC1)S(=O)(=O)c1ccc(Cl)c(Cl)c1
IC50 (Gamma-secretase): 5.1 µM

CC1(N(C[C@H](O)[C@@H](N)c2ccccc2)S(=O)(=O)c2ccc(Cl)c(Cl)c2)CCC1
IC50 (Gamma-secretase): 6.4 µM

CC1(C)CCC(C)(C)c2cc(S(=O)(=O)N(C[C@H](O)[C@@H](N)c3ccccc3)C3CCC3)ccc21
IC50 (Gamma-secretase): 1.8 µM
